This is an account of results in ChEMBL document CHEMBL3739314, “Discovery of Nanomolar Dengue and West Nile Virus Protease Inhibitors Containing a 4-Benzyloxyphenylglycine Residue” (J Med Chem, 2015).

Structures are written as SMILES. Activity calls are given as the source filed them. No cut-off for these calls is given here. Square brackets hold non-standard residues; d marks the D form. Peptide text beside a SMILES is read from it. * marks the point of attachment. dPhg = N[C@@H](C(=O)O)c1ccccc1; Bz = O=C(c1ccccc1)*

Series [1] is described as follows: Inhibition of Dengue virus serotype-2 NS2B-NS3 protease using 2-Abz-Nle-Lys-Arg-Arg-Ser-(3-NO2)-Tyr-NH2 as substrate preincubated with protein for 15 mins followed by substrate addition measured for 15 mins by FRET assay. Also noted: species or system dengue virus type 2. In outline:
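DENV-2 NS2B-NS3 linked construct at 30 nM (15 nM in some cases), same pH 9 Tris buffer, 15 min preincubation and FRET read-out. Eight inhibitor concentrations spanned 0–1, 0–2, 0–6 or 0–50 μM, with substrate at 50 μM. IC50 was fitted from triplicates.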

Series [2] relates to West Nile virus. Description: Inhibition of West Nile virus NS2B-NS3 protease using 2-Abz-Gly-Leu-Lys-Arg-Gly-Gly-[…]-Tyr-NH2 as substrate at 50 uM preincubated with protein for 15 mins followed by substrate addition measured for 15 mins by FRET assay. In outline:
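Linked WNV NS2B-NS3 protease (150 nM) was preincubated 15 min with inhibitor (50 μM final) in 50 mM Tris-HCl pH 9, 10% ethylene glycol, 0.0016% Brij 58. […] Percent inhibition was taken from the slope relative to the no-inhibitor control, in triplicate.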

Series [3] has as its system dengue virus type 2. Nature of the series: Antiviral activity against Dengue virus serotype-2 infected in African green monkey Vero cells after 7 days by virus yield reduction assay. The class given is functional, organism-based.
The target in series [4] is Prothrombin (Homo sapiens) (UniProt P00734). Nature of the series: Inhibition of thrombin (unknown origin) using Boc-Val-Pro-Arg-AMC as substrate at 25 uM preincubated with protein for 15 mins followed by substrate addition measured for 10 mins by continuous fluorimetric assay relative to control.
The target in series [5] is Trypsin (Homo sapiens) (UniProt P07477+P07478+P35030). Description: Inhibition of trypsin (unknown origin) using Boc-Val-Pro-Arg-AMC as substrate at 25 uM preincubated with protein for 15 mins followed by substrate addition by continuous fluorimetric assay relative to control.
Series [6] in a line: Cytotoxicity against human HuH7 cells infected with Dengue virus serotype-2 assessed as cell viability after 48 hrs by Cell-Titer-Glo luminescent viability assay. The class given is cell-based, Huh-7. In outline: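 Huh-7 cells (10^4/well) were seeded in DMEM + 10% FBS overnight, then infected with WT DENV-2 (MOI 1) in the presence of compound, triplicate per concentration. After 48 h at 37 °C, medium was replaced with fresh DMEM and viability was read by CellTiter-Glo luminescence. CC50 was determined.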

The nature of series [7]: Inhibition of West Nile virus NS2B-NS3 protease using 2-Abz-Gly-Leu-Lys-Arg-Gly-Gly-[…]-Tyr-NH2 as substrate preincubated with protein for 15 mins followed by substrate addition measured for 15 mins by FRET assay. In outline:
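WNV NS2B-NS3 linked construct at 75 nM (40 nM in one case) in pH 9 Tris buffer, preincubated 15 min with eight inhibitor concentrations (ranges 0–1 up to 0–50 μM). Substrate was 50 μM, with FRET readout over 15 min. IC50 was fitted from triplicates.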

Series [8] in a line: Retention time of compound by RP-HPLC analysis. The class given is physicochemical.
Series [9] relates to dengue virus type 2. Description: Inhibition of Dengue virus serotype-2 NS2B-NS3 protease using 2-Abz-Nle-Lys-Arg-Arg-Ser-(3-NO2)-Tyr-NH2 as substrate at 50 uM preincubated with protein for 15 mins followed by substrate addition measured for 15 mins by FRET assay.
Series [10] is described as follows: Permeability of compound after 5 hrs by PAMPA. To be noted: read-out: permeability. The class given is ADME. In outline:
(§1)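 Precoated PAMPA plates were equilibrated 1 h at room temperature. Donor wells received 200 μM compound in PBS, in triplicate, and acceptor wells received PBS. After 5 h at room temperature, donor and acceptor concentrations were quantified by RP-HPLC UV at 254 nm against six-point calibration curves (10–200 μM). Pe and mass retention were calculated by literature formulas.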

Series [11] in a line: Permeability of compound assessed as compound mass retention after 5 hrs by PAMPA. The class given is ADME. In outline: as §1
Series [12] in a line: Half life in Sprague-Dawley rat liver microsomes incubated for 30 mins by UV-HPLC method. The class given is ADME. In outline:
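Pooled male rat liver microsomes (0.2 mg/mL protein) with NADPH (10 mM) in DPBS were preincubated 15 min at 37 °C. Compound (100 μM) was added and incubated at 37 °C; aliquots were taken at 0, 2, 5, 10, 20 and 30 min. Samples were quenched with equal-volume acetonitrile, chilled and centrifuged, and parent remaining was quantified by RP-HPLC UV against reference peak areas. Testosterone served as positive control.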

For `N=C(N)NCCC[C@H](NC(=O)c1cc2ccccc2s1)C(=O)N[C@@H](CCCCN)C(=O)N[C@@H](C(N)=O)c1ccc(OCc2ccc(C(F)(F)F)cc2)cc1`, the values for the IC50 in [1] and in [7] were 199 nM and 604 nM, respectively. Also, the inhibition in series [2] was 98.7%. Also, a half-maximal response in [3] (EC50) required 7060 nM. Besides, the inhibition result in series [4] and in [5] was “inactive” each time. For the same compound, the CC50 at 48 h in [6] stood at 56800 nM. Further, in series [8], the Retention_time came to 3.47 min.
`N=C(N)NCCC[C@H](NC(=O)c1ccccc1)C(=O)N[C@@H](CCCCN)C(=O)N[C@H](C(N)=O)c1ccc(O)cc1`: the results for the inhibition in series [9] and in series [2] were 96.6% and 79.2%, respectively. Besides, the IC50 in [1] was determined as 9700 nM.
Regarding `N=C(N)NCCC[C@H](NC(=O)c1ccccc1)C(=O)N[C@@H](CCCCN)C(=O)N[C@@H](C(N)=O)c1ccccc1` (Bz-Arg-Lys-[dPhg]-NH2), the inhibition in series [9] came out at 99.3%; in series [2], 99%. Moreover, the half-inhibitory concentration (IC50) was found to be 3790 nM in [1] and 3780 nM in series [7].
Regarding `NCCCC[C@H](NC(=O)c1ccccc1)C(=O)N[C@@H](C(N)=O)c1ccc(OCc2ccccc2)cc1`, the inhibition worked out at 16.4% in series [9] and 11.4% in [2].
As to `N=C(N)NCCC[C@H](NC(=O)c1cc2sccc2s1)C(=O)N[C@@H](CCCCN)C(=O)N[C@@H](C(N)=O)c1ccc(OCc2c(Cl)cccc2Cl)cc1`, the IC50 in series [1] came to 158 nM; in [7] it was 785 nM. In addition, in series [2], the inhibition was 99.2%. Also, the EC50 in [3] came to 5330 nM. For the same compound, the inhibition result in series [4] and in [5] was “inactive” each time. For the same compound, the CC50 at 48 h in series [6] stood at 34300 nM. Further, in series [8], the Retention_time is 3.28 min.
As to `N=C(N)NCCC[C@H](NC(=O)c1ccccc1)C(=O)N[C@@H](CCCCN)C(=O)N[C@H](C(N)=O)c1ccc(OCc2ccccc2)cc1`, the inhibition in series [9] is 99.9%; in series [2] it was 88%. For the same compound, the IC50 in series [1] stood at 935 nM.
`N=C(N)NCCC[C@H](NC(=O)c1cc2ccccc2s1)C(=O)N[C@@H](CCCCN)C(=O)N[C@@H](C(N)=O)c1ccc(OCc2ccccc2)cc1` gave an IC50 in series [1] of 451 nM. In addition, the results for the inhibition in [2] and in series [4] were 97.1% and less than 30%, respectively. In addition, the EC50 in [3] stood at 20400 nM. Also, the CC50 at 48 h in series [6] was greater than 100000 nM. Moreover, in series [8], the Retention_time was 3.13 min.
In series [1], `CC(C)(C)c1ccc(COc2ccc([C@@H](NC(=O)[C@H](CCCCN)NC(=O)[C@H](CCCNC(=N)N)NC(=O)c3ccc(Cl)s3)C(N)=O)cc2)cc1` displayed an IC50 of 130 nM. The inhibition in series [2] came to 91.3%. The same compound displayed an EC50 in [3] of 7120 nM. Further, the inhibition entry in series [4] and in [5] was “inactive” throughout. Besides, the Papp at 5 h in series [10] stood at 0.33 ×10⁻⁶ cm/s. Further, the permeability in series [11] is 0.44%. Moreover, the CC50 at 48 h in series [6] was greater than 100000 nM. This compound yielded a Retention_time in [8] of 3.34 min.
Consider `N=C(N)NCCC[C@H](NC(=O)[C@H](CCCCN)NC(=O)c1ccccc1)C(=O)N[C@@H](C(N)=O)c1ccc(OCc2ccccc2)cc1`, for which the inhibition was 77% in series [9] and 91.7% in series [2].
For the compound `COc1cccc(COc2ccc([C@@H](NC(=O)[C@H](CCCCN)NC(=O)[C@H](CCCNC(=N)N)NC(=O)c3cccs3)C(N)=O)cc2)c1`, the IC50 in series [1] turned out to be 68 nM; in series [7], 231 nM. For the same compound, in series [2], the inhibition was determined as 99.3%. Moreover, in series [3], the EC50 was found to be 54600 nM. Besides, the inhibition result in series [4] and in series [5] was “inactive” each time. This compound displayed a half-life in series [12] of 1.55 h. For the same compound, the CC50 at 48 h in [6] is greater than 100000 nM. Also, in [8], the Retention_time is 2.71 min.
On to `N=C(N)NCCC[C@H](NC(=O)c1cc2ccsc2s1)C(=O)N[C@@H](CCCCN)C(=O)N[C@@H](C(N)=O)c1ccc(OCc2ccc(C(F)(F)F)cc2)cc1`, for which the IC50 in [1] amounted to 203 nM. The inhibition in [2] was found to be 94.2%. This compound yielded an EC50 in series [3] of 10500 nM. The inhibition entry in series [4] and in series [5] was “inactive” each time. Moreover, the CC50 at 48 h in [6] came to 48500 nM. This compound came in with a Retention_time in series [8] of 3.39 min.
As for `N=C(N)NCCC[C@H](NC(=O)c1cc(-c2ccccc2)cs1)C(=O)N[C@@H](CCCCN)C(=O)N[C@@H](C(N)=O)c1ccc(OCc2c(Cl)cccc2Cl)cc1`, the values for the IC50 in series [1] and in series [7] were 129 nM and 221 nM, respectively. In addition, the inhibition in series [2] is 98%. Besides, the inhibition result in series [4] and in series [5] was “inactive” throughout.
For the compound `N=C(N)NCCC[C@@H](NC(=O)[C@@H](CCCCN)NC(=O)c1ccccc1)C(=O)N[C@@H](C(N)=O)c1ccc(OCc2ccccc2)cc1`, the values for the inhibition in series [9] and in series [2] were 26.8% and 19.9%, respectively.
For `N=C(N)NCCC[C@H](NC(=O)c1ccccc1)C(=O)N[C@@H](C(N)=O)c1ccc(OCc2ccccc2)cc1` the same measures were 31% and 27.5%.
For the compound `N=C(N)NCCC[C@H](NC(=O)c1cccs1)C(=O)N[C@@H](CCCCN)C(=O)N[C@@H](C(N)=O)c1ccc(OCc2ccc(Br)cc2)cc1`, the results for the IC50 in [1] and in [7] were 71 nM and 150 nM, respectively. Besides, the inhibition in series [2] turned out to be 99.2%. The inhibition result in [4] and in series [5] was “inactive” each time.
With `N=C(N)NCCC[C@H](NC(=O)c1cccs1)C(=O)N[C@@H](CCCCN)C(=O)N[C@@H](C(N)=O)c1ccc(OCc2ccc(C(F)(F)F)cc2)cc1`, the results for the IC50 in series [1] and in [7] were 28 nM and 117 nM, respectively. The Ki in series [1] is 19 nM; in [7], 93 nM. The inhibition in series [2] came to 101%. Also, in [3], a half-maximal effect (EC50) was put at 7060 nM. Moreover, the inhibition entry in [4] and in series [5] was “inactive” throughout. Also, the half-maximal cytotoxic concentration (CC50) at 48 h in [6] was greater than 100000 nM. Further, the Retention_time in [8] is 3.15 min.
With `N=C(N)NCCC[C@H](NC(=O)c1ccc(-c2cccs2)s1)C(=O)N[C@@H](CCCCN)C(=O)N[C@@H](C(N)=O)c1ccc(OCc2ccc(Cl)c(Cl)c2)cc1`, the IC50 in series [1] turned out to be 215 nM; in [7], 365 nM. In series [2], the inhibition was found to be 100%. Besides, the EC50 in series [3] was found to be 7600 nM. Moreover, the inhibition entry in series [4] and in [5] was “inactive” each time. In series [10], the Papp at 5 h stood at 0.79 ×10⁻⁶ cm/s. Moreover, the permeability in series [11] is listed as 2.5%. Also, the CC50 at 48 h in series [6] stood at 40000 nM. The compound also showed a Retention_time in series [8] of 3.6 min.
`N=C(N)NCCC[C@@H](NC(=O)[C@@H](CCCCN)NC(=O)c1ccccc1)C(=O)N[C@H](C(N)=O)c1ccc(OCc2ccccc2)cc1`: the inhibition is 23.5% in [9] and 64% in series [2].
With `N=C(N)NCCC[C@H](NC(=O)c1ccccc1)C(=O)N[C@@H](CCCCN)C(=O)N[C@@H](C(N)=O)c1ccc(O)cc1`, the inhibition in series [9] was 98%; in series [2], 75.1%. 2030 nM corresponded to half-maximal inhibition in series [1] (IC50).
For `N=C(N)NCCC[C@@H](NC(=O)c1ccccc1)C(=O)N[C@H](CCCCN)C(=O)N[C@H](C(N)=O)c1ccc(OCc2ccccc2)cc1`, the inhibition is 29.4% in [9] and 71.3% in [2].
